OX1R antag-1: human HCRTR1 antagonism; CHO/OX1R cells, Fluo-8 calcium fluorescence, orexin A; inhibition, % at 5 µM; 0.43% of 330,000 active;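 active means inhibition above its plate's threshold, mean inhibition of all tested compounds on the plate plus 3 SD, cut at about 37% in these data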;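 further: 0% = orexin A challenge wells and 100% = SB-334867-A antagonist wells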
Target sequence (O43613 whole entry, looked up): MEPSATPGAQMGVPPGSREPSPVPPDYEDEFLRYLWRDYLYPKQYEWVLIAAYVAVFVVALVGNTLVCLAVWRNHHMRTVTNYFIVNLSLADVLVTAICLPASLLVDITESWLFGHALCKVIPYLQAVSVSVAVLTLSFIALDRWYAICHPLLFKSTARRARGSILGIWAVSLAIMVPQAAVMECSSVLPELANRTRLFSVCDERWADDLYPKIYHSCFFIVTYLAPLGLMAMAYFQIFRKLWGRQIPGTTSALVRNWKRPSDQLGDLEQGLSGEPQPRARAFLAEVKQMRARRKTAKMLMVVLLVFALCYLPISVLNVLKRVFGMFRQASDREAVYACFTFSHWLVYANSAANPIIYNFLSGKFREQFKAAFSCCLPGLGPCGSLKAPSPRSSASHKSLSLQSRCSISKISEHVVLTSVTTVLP
OX1R antag-2: antagonists of human orexin 1 receptor (OX1R); O43613; OX1R-expressing cells, FRET antagonist read-out; inhibition, % at 6.6 µM; 1.8% of 330,000 active; in the data active means inhibition mostly above about 38%, no sharp cut-off; inactive means mostly below about 40%;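 further: 0% = agonist challenge alone and 100% = reference antagonist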
GPR7 antag: antagonists of human GPR7 (neuropeptides B/W receptor 1). P48145. GPR7-expressing cells, fluorescence antagonist assay. 1.1% of 290,000 active. inhibition, % at 4.4 µM. AID 1861; in the data active means inhibition above about 16%, passing the limit was not always enough;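 further: cells stimulated with the agonist NPW; 0% = agonist with vehicle and 100% = vehicle without agonist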
CHO parental Ca: counter-screen for OX1R antagonists: effect in parental CHO cells. parental CHO-K1, ATP-induced calcium, Fluo-8 fluorescence. 0.63% of 330,000 active. inhibition, % at 5.6 µM;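 active means inhibition above that plate's mean sample inhibition plus 3 SD, cut at about 26% in these data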;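 further: 0% = ATP-challenged DMSO wells and 100% = DMSO wells without ATP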
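Test system: parental CHO cells; detection: calcium-sensitive Fluo-8 fluorescence; evaluation: percent inhibition of calcium signal; also added: ATP as calcium-mobilizing challenge; repeats: one well per compound; control set: ATP-challenged DMSO wells low, unchallenged DMSO wells high; compound: single nominal dose of 5.6 µM per compound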
GalR3 antagonist: human GalR3 antagonism | O60755 | HEK293 GalR3-CNG cAMP membrane potential fluorescence; galR3 body fused to GalR1 C-terminus | inhibition, % at 3 µM | 0.44% of 360,000 active | AID 651719;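 active means inhibition above the screen-wide average plus 3 SD, cut at about 13% in these data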;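 further: forskolin and galanin both at EC90 stimulate the cells; cAMP rise reported by CNG channel membrane potential dye signal; 0% = forskolin plus galanin with DMSO and 100% = forskolin alone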
An asterisk follows results filed as active; / = no result given. Compounds with a hit are over-represented: about 3.1% of the library has one in this group of screens.

SMILES | OX1R antag-1 | OX1R antag-2 | GPR7 antag | CHO parental Ca | GalR3 antagonist
CCOC(=O)c1sc(NCCNc2nc(C)c(C(=O)OCC)s2)nc1C | -23 | 24 | / | -18 | /
Oc1ccccc1Nc1nc(NCc2ccco2)c2ccccc2n1 | -14 | 26 | -7 | 2 | -10
Cc1cccc2cc(CN(CC(C)C)S(=O)(=O)c3ccccc3)c(=O)[nH]c12 | -36 | 11 | 3 | -28 | -2
Cc1nn(CC(=O)Nc2nnc(CC(=O)N3CCCC3)s2)c(=O)c2ccccc12 | -16 | 8 | 18* | -10 | -2
O=C(Nc1ccccc1)C1CCCN(S(=O)(=O)c2ccc(-n3cnnn3)cc2)C1 (stereo not given) | -9 | 11 | 2 | -9 | 5
CCN(CC)C(=O)c1cc([N+](=O)[O-])cc2c1-c1ccc([N+](=O)[O-])cc1C2=C(C#N)C#N | -27 | 71* | -6 | -15 | -2
COc1cc(/C=C(/C#N)C(=O)Nc2ccccc2)ccc1OCc1ccc(C(=O)O)cc1 | -17 | 20 | 4 | -10 | -4
O=C(Nc1cccc(C(F)(F)F)c1)c1scc2c1OCCO2 | -7 | 15 | -6 | 43* | 3
CC(=O)c1ccc(NC(=O)Nc2ccc([N+](=O)[O-])cc2)cc1 | 17 | 29 | -3 | 35* | -6
Cc1ccc(C(C)C)cc1NC(=O)Nc1ccc([N+](=O)[O-])cc1 | 22 | 36 | 32 | 55* | -10
Cc1cccc(C(=O)Nc2oc(-c3ccccc3)cc2C#N)c1 | -7 | 45 | 2 | -8 | 2
CC(C)COC(=O)c1cccc2c1-c1ccccc1/C2=N\O | -9 | 18 | -20 | 41* | -6
O=C1c2ccccc2-c2cccnc21 | -20 | 47* | -10 | -4 | -7
CN(Cc1ccccc1)C(=O)c1ccc([N+](=O)[O-])o1 | -18 | 54* | 1 | -8 | -3
Nc1ccc(C#Cc2ccc3oc4ccccc4c(=O)c3c2)cc1 | -17 | 28 | / | 1 | -2
Cc1cccc2sc(N(CCCN(C)C)C(=O)c3nc4ccccc4s3)nc12 | -7 | 29 | -2 | -2 | -8
Cc1ccc(C)c(S(=O)(=O)N2CCCCC2CCNC(=O)C(=O)NCc2ccco2)c1 (stereo not given) | 17 | 41* | / | -36 | -4
COc1ccc(OC)c(/C=C/C(=O)Nc2ccc3c(c2)CCC3)c1 | -26 | 69* | -9 | -10 | 0
Cn1c(SCC2CCCO2)nnc1-c1cccc([N+](=O)[O-])c1 (stereo not given) | -16 | 50* | -6 | -1 | -7
O=C(COC(=O)c1ccc2c(c1[N+](=O)[O-])C(=O)c1ccccc1C2=O)NC1CC1 | 9 | 74* | -16 | 21 | 1
Cc1ccc(N2C(=O)CC(Cc3cccc(C)c3)C2=O)cc1 (stereo not given) | -25 | -2 | -1 | -2 | -3
CN(C)CCCNS(=O)(=O)c1ccc(-n2nnc3ccccc32)c([N+](=O)[O-])c1 | -25 | 68* | 2 | -20 | -9
O=C(NC1CCCCC1)C(c1ccco1)N(Cc1cccs1)C(=O)Cn1nnc2ccccc21 (stereo not given) | -9 | 5 | 22* | -28 | -6
Cc1[nH]c2ccccc2c1/C=N/NC(=O)c1cc(-c2cccs2)[nH]n1 | 0 | 57* | -5 | -10 | -3
CCN(CCN(C)C)C(=O)c1ccc2c(c1NCCO)C(=O)c1ccccc1C2=O | -8 | 75* | 1 | -9 | -9
SMILES | OX1R antag-1 | OX1R antag-2 | GPR7 antag | CHO parental Ca | GalR3 antagonist
Cc1noc(C)c1S(=O)(=O)Nc1ccc(C(=O)N2CCN(c3cccc(Cl)c3)CC2)cc1 | 56* | 26 | -10 | 33* | -2
Cn1c(SCC2CCCO2)nnc1-c1ccncc1 (stereo not given) | -6 | -8 | -14 | -9 | 1
COc1ccc(/C=C2\SC(=O)N(CCNC(=O)CN3C(=O)NC4(CCCC4)C3=O)C2=O)cc1 | -14 | 28 | / | -6 | -4
C=CCN1C(=O)/C(=C2/Sc3ccccc3N2CC)SC1=S | -13 | 9 | -6 | -7 | 0
O=C(c1ccccc1)N1CCN(c2ccc([N+](=O)[O-])cc2-n2cccc2)CC1 | -19 | 9 | 10 | -11 | -5
O=C(c1cnn(C(=O)CN2CCCC2=O)c1)c1ccccc1O | 4 | 4 | / | 3 | -3
CCOC(=O)C1=C(C)NC2=C(C(=O)OC2)C1c1ccccc1 (stereo not given) | -4 | 18 | 5 | -7 | -4
CN(CC(=O)Nc1ccc(F)c(F)c1)S(=O)(=O)c1cccc2nsnc12 | -14 | 63* | 6 | -6 | -2
CCCn1c(=N)c(C(=O)NCC2CCCO2)cc2c(=O)n3cccc(C)c3nc21 (stereo not given) | -7 | 56* | -3 | -5 | -3
COc1ccc2c(c1)[n+](=O)c(C(C)=O)c(C)n2[O-] | 4 | 39 | -7 | 21 | -1
CC(C)n1c(CN(C)Cc2ccccc2)nc2c1c(=O)n(C)c(=O)n2C | 16 | 54* | 28 | 69* | -8
Cc1ccc(S(=O)(=O)N2CCCC2CNC(=O)c2ccc(F)c(F)c2)cc1 (stereo not given) | 16 | 70* | / | -25 | -5
O=C(c1ccc([N+](=O)[O-])s1)N1CCCc2ccccc21 | -6 | 67* | 8 | -9 | -7
COc1ccccc1CCn1cnc(-c2ccc(F)cc2F)c1CC(C)C | / | / | / | / | -3
CCN(CCNC(=O)Nc1ccc(Cl)cc1)c1ccccc1 | 64* | 118* | 5 | 55* | -2
Cn1c(SCc2cccc(F)c2)nnc1-c1ccncc1 | -13 | 4 | -8 | -11 | -8
CCN(CC)C(=O)c1ccc(S(=O)(=O)N2CCC(c3nc4ccccc4s3)CC2)cc1 | 35 | 37* | -11 | 14 | -10
Cc1oc(-c2ccc(Cl)cc2)nc1CN1CCCC(C(=O)NC2CC2)C1 (stereo not given) | -27 | 4 | -3 | -16 | -8
O=C(Oc1ccccc1)c1ccccc1OS(=O)(=O)c1ccccc1 | 61* | 41 | -6 | 65* | -5
CC(C)(C)OC(=O)N1C[C@H](O)C[C@H]1C(=O)OCC(=O)c1ccc([N+](=O)[O-])cc1 | -5 | 37* | -10 | -4 | -9
CCC(=NOCc1ccccc1)C(=O)NNS(=O)(=O)c1ccc(C)cc1 | / | / | / | / | -3
Nc1sc2c(c1C(=O)c1ccccc1)CCCC2 | -19 | 12 | -5 | -11 | -6
CC1CCCC(C)N1C(=O)COC(=O)c1cc([N+](=O)[O-])ccc1N1CCOCC1 (stereo not given) | -29 | 43 | / | -15 | -5
Cc1ccc(-c2csc(NCCn3c(-c4ccncc4)nc4ccccc43)n2)cc1 | -10 | 60* | 6 | -30 | -2
Nc1cc(C(=O)O)c(Oc2ccc(Cl)cc2Cl)cc1C(=O)O | -10 | 61* | -10 | -1 | 1
CCOC(=O)CCNC(=O)N1CCCC(N(C)CCc2ccc(OC)c(OC)c2)C1 (stereo not given) | -7 | 4 | -13 | 0 | -10
CC(=O)Nc1ccc(S(=O)(=O)N2CCN(S(=O)(=O)N3CCCCCC3)CC2)cc1 | -23 | 9 | 19* | -15 | -1

Screening results (PubChem BioAssay)
